Active and inactive are the calls of the source. The rule behind the calls is not given here.
Columns and labels:
Steroidogenic factor 1 [1] = target: T1, Steroidogenic factor 1 (Homo sapiens, UniProt Q13285); test: Inverse agonist activity at SF-1; assay type: functional
NCI-H295RR = test: Inhibition of doxycycline induced proliferation in human NCI-H295RR cells; assay type: functional, cell-based
Steroidogenic factor 1 [2] = target: T1, Steroidogenic factor 1; test: Agonist activity at human SF-1 assessed as DAX1 1-23 peptide recruitment by TR-FRET assay relative to control
Steroidogenic factor 1 [3] = target: T1, Steroidogenic factor 1; test: Agonist activity at human SF-1 assessed as DAX1 1-23 peptide recruitment by TR-FRET assay; assay type: functional
Method in brief: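 Biotinylated, bacterially expressed human SF-1 LBD was bound to APC-streptavidin. Biotinylated DAX-1 peptide (aa 1–23) was bound to europium-streptavidin. Receptor and peptide were incubated with test compound, typically at 11 concentrations from 1 nm to 10 µM. Recruitment was read by TR-FRET as the 671/618 nm fluorescence ratio, and pEC50 was calculated from the dose–response curve.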

Steroidogenic factor 1 [4] = target: T1, Steroidogenic factor 1; test: Agonist activity at human SF-1 assessed as DAX1 1-23 peptide recruitment by TR-FRET assay relative to control
[5] = target: Nuclear receptor subfamily 5 group A member 2 (Homo sapiens) (UniProt O00482)
[6] = target: Steroidogenic factor 1 (Mus musculus) (UniProt P33242); test: Displacement of dipalmitoyl phosphatidylinositol 4,5-bisphosphate from mouse SF-1 ligand binding domain at 100 uM after 16 hrs with Coomassie blue staining by PAGE method
[7] = target: Steroidogenic factor 1 (Mus musculus) (UniProt P33242); test: Agonist activity at mouse SF-1 expressed in HEK293 cells assessed as increase in SHP mRNA levels at 10 uM after 24 hrs by RT-qPCR method; assay type: functional, cell-based
Method in brief: (§1)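 HEK293 cells stably carrying Tet-inducible, 3XFlag-tagged mouse SF-1 were induced with 100 ng/mL Tet, and compound in DMSO was added 16 h later. Cells were treated at 10 µM for 24 h. Transcript levels were measured by RT-qPCR and expressed relative to DMSO vehicle.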

[8] = target: Steroidogenic factor 1 (Mus musculus) (UniProt P33242); test: Displacement of dipalmitoyl phosphatidylinositol 4,5-bisphosphate from mouse SF-1 ligand binding domain at 1 uM after 16 hrs with Coomassie blue staining by PAGE method
[9] = Solubility of the compound; assay type: physicochemical
[10] = target: Steroidogenic factor 1 (Mus musculus) (UniProt P33242); test: Agonist activity at mouse SF-1 expressed in HEK293 cells assessed as increase in SHP mRNA levels after 24 hrs by RT-qPCR method; assay type: functional, cell-based
Method in brief: (§2)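 Stable HEK293 lines expressing Tet-inducible mouse SF-1 or empty vector were induced with 100 ng/mL Tet, with compound in DMSO added 16 h afterward. Cells were exposed to a dose series for 24 h. SHP mRNA was quantified by RT-qPCR relative to DMSO, with significance by p-value.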

[11] = target: Steroidogenic factor 1 (Mus musculus) (UniProt P33242); test: Agonist activity at mouse SF-1 expressed in HEK293 cells assessed as increase in SHP mRNA levels at 5 uM after 24 hrs by RT-qPCR method; assay type: functional, cell-based; method in brief: as §2
[12] = target: Steroidogenic factor 1 (Mus musculus) (UniProt P33242); test: Agonist activity at mouse SF-1 expressed in HEK293 cells assessed as increase in StAR mRNA levels at 10 uM after 24 hrs by RT-qPCR method; assay type: functional, cell-based; method in brief: as §1
[13] = target: Steroidogenic factor 1 (Mus musculus) (UniProt P33242); test: Agonist activity at mouse SF-1 expressed in HEK293 cells assessed as increase in GOS2 mRNA levels at 10 uM after 24 hrs by RT-qPCR method; assay type: functional, cell-based; method in brief: as §1
[14] = target: Steroidogenic factor 1 (Mus musculus) (UniProt P33242); test: Agonist activity at mouse SF-1 expressed in HEK293 cells assessed as increase in MeOx1 mRNA levels at 10 uM after 24 hrs by RT-qPCR method; assay type: functional, cell-based; method in brief: as §1
[15] = target: Nuclear receptor subfamily 5 group A member 2 (Homo sapiens) (UniProt O00482); test: Agonist activity at human LRH-1 ligand binding domain at 100 uM with Coomassie blue staining by PAGE method

Steroidogenic factor 1 (Mus musculus), sequence (P33242 whole entry, the tested form may be a part): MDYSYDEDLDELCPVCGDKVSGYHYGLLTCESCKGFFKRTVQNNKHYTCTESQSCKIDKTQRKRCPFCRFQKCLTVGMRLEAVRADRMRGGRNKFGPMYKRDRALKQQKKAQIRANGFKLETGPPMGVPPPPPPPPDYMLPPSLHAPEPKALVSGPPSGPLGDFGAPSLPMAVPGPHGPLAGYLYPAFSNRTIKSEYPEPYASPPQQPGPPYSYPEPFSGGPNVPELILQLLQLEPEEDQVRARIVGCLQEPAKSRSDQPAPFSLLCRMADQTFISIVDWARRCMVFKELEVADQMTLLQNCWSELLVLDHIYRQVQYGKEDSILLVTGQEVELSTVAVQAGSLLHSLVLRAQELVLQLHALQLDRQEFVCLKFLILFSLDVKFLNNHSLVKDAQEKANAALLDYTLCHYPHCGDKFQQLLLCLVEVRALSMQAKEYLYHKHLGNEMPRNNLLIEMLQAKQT
Nuclear receptor subfamily 5 group A member 2 (Homo sapiens), sequence (O00482 whole entry, the tested form may be a part): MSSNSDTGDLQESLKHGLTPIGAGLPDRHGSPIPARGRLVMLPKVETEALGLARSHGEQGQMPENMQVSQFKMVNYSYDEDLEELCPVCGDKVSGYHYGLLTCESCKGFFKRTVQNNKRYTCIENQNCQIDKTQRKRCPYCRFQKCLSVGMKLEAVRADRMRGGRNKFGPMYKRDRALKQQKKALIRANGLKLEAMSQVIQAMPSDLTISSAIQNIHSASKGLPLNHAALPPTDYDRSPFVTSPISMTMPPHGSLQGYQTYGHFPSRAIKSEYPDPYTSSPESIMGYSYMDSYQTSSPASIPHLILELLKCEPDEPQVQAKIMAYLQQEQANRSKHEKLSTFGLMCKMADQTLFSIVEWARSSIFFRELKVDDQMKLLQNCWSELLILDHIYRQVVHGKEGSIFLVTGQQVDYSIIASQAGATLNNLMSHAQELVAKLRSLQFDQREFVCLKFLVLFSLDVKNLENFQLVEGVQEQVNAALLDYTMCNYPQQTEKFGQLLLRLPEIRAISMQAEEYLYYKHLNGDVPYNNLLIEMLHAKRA
T1 sequence (Q13285 whole entry): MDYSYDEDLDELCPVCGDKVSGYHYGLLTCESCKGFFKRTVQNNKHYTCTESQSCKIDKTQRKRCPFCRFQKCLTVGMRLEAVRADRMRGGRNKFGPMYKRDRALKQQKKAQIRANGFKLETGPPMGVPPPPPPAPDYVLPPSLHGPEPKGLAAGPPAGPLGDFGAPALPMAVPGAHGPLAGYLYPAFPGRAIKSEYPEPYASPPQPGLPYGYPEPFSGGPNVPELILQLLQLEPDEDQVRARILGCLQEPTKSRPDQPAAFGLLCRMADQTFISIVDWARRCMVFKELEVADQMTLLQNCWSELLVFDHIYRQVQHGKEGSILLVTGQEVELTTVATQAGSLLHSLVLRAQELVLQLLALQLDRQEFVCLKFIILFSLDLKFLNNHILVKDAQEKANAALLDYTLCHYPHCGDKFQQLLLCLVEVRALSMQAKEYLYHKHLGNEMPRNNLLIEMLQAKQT

## CCCCCCCOc1ccc(O)cc1
Steroidogenic factor 1 [1]
  IC50: 7300 nM

## CCOC(=O)C(C)Oc1cccc2c(=O)n(CC(=O)Nc3ccc(OC)cc3)ccc12 (stereo not given)
NCI-H295RR
  Activity: Active

## C=C(c1ccc(CCCC)cc1)[C@@]12CCC[C@@H]1CC(CCCCCC)=C2c1ccccc1 (racemic)
Steroidogenic factor 1 [2]
  pEC50: inactive

## CCCCCCC1=C(c2ccccc2)[C@]2(OCC(C)CC)CCC[C@@H]2C1 (mixture of isomers)
Steroidogenic factor 1 [3]
  Ratio: 0.56
Steroidogenic factor 1 [4]
  EC50: 200 nM

## C=C(c1ccccc1)[C@@]12CCC[C@@H]1CC=C2c1ccccc1 (racemic)
[5]
  pEC50: inactive
Steroidogenic factor 1 [2]
  pEC50: inactive

## C=C(c1ccc(CC)cc1)[C@@]12CCC[C@@H]1CC(CCCCCC)=C2c1ccccc1 (racemic)
[5]
  pEC50: inactive
Steroidogenic factor 1 [2]
  pEC50: inactive

## C=C(c1ccccc1)[C@@]12C[C@@H](OC(C)=O)C[C@@H]1CC(CCCCCC)=C2c1ccccc1 (racemic)
[5]
  pEC50: inactive
Steroidogenic factor 1 [2]
  pEC50: inactive

## C=C(c1ccccc1)[C@@]12CCC[C@@H]1CC(CCCCCC)=C2C1CCCCC1 (racemic)
Steroidogenic factor 1 [3]
  Ratio: 0.59
Steroidogenic factor 1 [4]
  EC50: 200 nM

## C=C(c1ccc(C(C)(C)C)cc1)[C@@]12CCC[C@@H]1CC(CCCCCC)=C2c1ccccc1 (racemic)
[5]
  pEC50: inactive
Steroidogenic factor 1 [2]
  pEC50: inactive

## CCCCCCC1=C(c2ccccc2)[C@]2(OCCC)CCC[C@@H]2C1 (racemic)
Steroidogenic factor 1 [3]
  Ratio: 0.67
Steroidogenic factor 1 [4]
  EC50: 200 nM

## C=C(CCCCCCCC)[C@@]12CCC[C@@H]1CC(CCCCCC)=C2c1ccccc1 (racemic)
[5]
  pEC50: inactive
Steroidogenic factor 1 [2]
  pEC50: inactive

## C=C(CCCC)[C@@]12CCC[C@@H]1CC(CCCCCC)=C2c1ccccc1 (racemic)
Steroidogenic factor 1 [3]
  Ratio: 0.76
Steroidogenic factor 1 [4]
  EC50: 200 nM
[6]
  Activity: inactive
[7]
  Activity: inactive

## C=C(c1ccccc1)[C@@]12CC[C@@H](O)[C@@H]1CC(CCCCCC)=C2c1ccccc1 (racemic)
[8]
  Activity: Active
[9]
  solubility: soluble
[10]
  Activity: Dose-dependent effect
[11]
  Activity: Active
[7]
  Activity: Active
[12]
  Activity: Active
[13]
  Activity: Active
[14]
  Activity: Active

## C=C(CCCCCC)[C@@]12CCC[C@@H]1CC(CCCCCC)=C2c1ccccc1 (racemic)
[5]
  pEC50: inactive
Steroidogenic factor 1 [2]
  pEC50: inactive

## C=C(c1ccccc1)[C@@]12C[C@H](OC(C)=O)C[C@@H]1CC(CCCCCC)=C2c1ccccc1 (racemic)
Steroidogenic factor 1 [3]
  Ratio: 0.34
Steroidogenic factor 1 [4]
  EC50: 200 nM

## C=C(c1ccccc1)[C@@]12CCC[C@@H]1CC(CCCCCC)=C2CCCC (racemic)
[5]
  pEC50: inactive

## C=C(c1ccccc1)[C@@]12CN(Cc3ccccc3)C[C@@H]1CC(CCCCCC)=C2c1ccccc1 (racemic)
[9]
  solubility: soluble
Steroidogenic factor 1 [2]
  pEC50: inactive

## CCCCCCC1=C(c2ccccc2)[C@]2(OCc3ccccc3)CCC[C@@H]2C1 (racemic)
Steroidogenic factor 1 [2]
  pEC50: inactive

## C=C(c1ccccc1)[C@@]12CCC[C@@H]1CC(CCCCCC)=C2CCC (racemic)
[5]
  pEC50: inactive

## CCCCCCC1=C(c2ccccc2)[C@]2(OCCCCC)CCC[C@@H]2C1 (racemic)
[5]
  pEC50: inactive

## C=C(c1ccccc1)[C@@]12CCC[C@@H]1CC(CCCCCC)=C2CCCO (racemic)
[6]
  Activity: inactive
[7]
  Activity: inactive
Steroidogenic factor 1 [2]
  pEC50: inactive

## C=C(c1ccccc1)[C@@]12CCC[C@@H]1CC(CCCCCC)=C2CCCCCC (racemic)
[5]
  pEC50: inactive
Steroidogenic factor 1 [2]
  pEC50: inactive

## C=C(c1ccccc1)[C@@]12CN(C)C[C@@H]1CC(CCCCCC)=C2c1ccccc1 (racemic)
[8]
  Activity: Active
[9]
  solubility: soluble
[15]
  Activity: Active
[7]
  Activity: Active
[12]
  Activity: Active
[13]
  Activity: Active
[14]
  Activity: Active

## CCCCCCO[C@@]12CCC[C@@H]1CC(CCCCCC)=C2c1ccccc1 (racemic)
[5]
  pEC50: inactive
Steroidogenic factor 1 [2]
  pEC50: inactive

## C=C(c1ccc(OC)cc1)[C@@]12CCC[C@@H]1CC(CCCCCC)=C2c1ccccc1 (racemic)
[5]
  pEC50: inactive
Steroidogenic factor 1 [2]
  pEC50: inactive

## C=C(c1ccccc1)[C@@]12CCC[C@@H]1CC([Si](C)(C)c1ccccc1)=C2c1ccccc1 (racemic)
Steroidogenic factor 1 [3]
  Ratio: 0.33
Steroidogenic factor 1 [4]
  EC50: 63.1 nM

## CCCCCCC1=C(c2ccccc2)[C@]2(OC)CCC[C@@H]2C1 (racemic)
[5]
  pEC50: inactive
Steroidogenic factor 1 [2]
  pEC50: inactive

## C=C(c1ccccc1)[C@@]12CCC[C@@H]1CC(CCCCCC)=C2c1ccc(CC)cc1 (racemic)
[5]
  pEC50: inactive
Steroidogenic factor 1 [2]
  pEC50: inactive

## C=C(c1ccc(-c2ccccc2)cc1)[C@@]12CCC[C@@H]1CC(CCCCCC)=C2c1ccccc1 (racemic)
[5]
  pEC50: inactive
Steroidogenic factor 1 [2]
  pEC50: inactive

From ChEMBL document CHEMBL1765026, “Small molecule agonists of the orphan nuclear receptors steroidogenic factor-1 (SF-1, NR5A1) and liver receptor homologue-1 (LRH-1, NR5A2)” (J Med Chem, 2011)
